The record followed here is PubChem BioAssay.

Assay [1] in a line: Her2 expression decrease, cell viability multiplex – SKBR3 breast tumor cells, AlphaScreen, ATP viability, primary screen (AID 461;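 active means Her2 level under about 52% in both replicate screens, with viability over 70% of control, limit read from the data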;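 on Her2 level: lower value means less Her2 protein in the cells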;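 on viability: percent of carrier control wells set as 100% viability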). The settings on record: SKBR3 Her2 protein level, 18-24 h, measured here: SKBR3 viability, ATP luminescence, at 10 µM. Background: Bead proximity is the source of the signal in Alpha formats.
In assay [2] the target is Receptor tyrosine-protein kinase erbB-2 (Homo sapiens) (UniProt P04626). The description is as above. The conditions noted are these: 18-24 h, at 10 µM, stronger effect = lower value.
The nature of assay [3]: reduced viability of SK-BR-3 breast cancer cells – cell-based, 24 h, human, pilot screen (AID 572;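 active means viability at or below 10% of carrier control in both of two separate runs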;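 further: compound exposure lasted between 18 and 24 h rather than exactly 24 h; 100% = carrier-treated control wells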). The settings on record: SK-BR-3 viability, CellTiter-Glo luminescence, at 10 µM, stronger effect = lower value. On the technique in general: ATP-based viability assays read luminescence as a measure of living cells.
A short description of assay [4]: HUVEC growth inhibition – cell-based, human, primary screen (AID 575;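 active means viability at or below 30% in both replicate assays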;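 further: 100% = median of untreated cell wells with 0.1% DMSO on each plate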). The settings on record: HUVEC proliferation, CellTiter-Glo luminescence, 72 h; at 10 µM; stronger effect = lower value. The essentials: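 system = HUVEC primary cells | amount = 1250 cells/well | buffer or medium = supplemented EBM, 2% fetal bovine serum | dosing = single-point 10 µM, DMSO 0.1% final | times = 72 h compound incubation | detection = CTG luminescence | read-out = % viability relative to median vehicle-well signal on each plate | control set = vehicle and MePR control wells | format = collagen-coated 384-well format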

Assay [5] is described as follows: H69AR cell proliferation blockers – human, duplicate replicates, primary screen (AID 580).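 Further: 100% = mean luminescence of untreated wells and 0% = no signal.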 The settings on record: H69AR lung tumor cells viability, ATP luminescence, 72 h; at 10 µM; stronger effect = lower value.
Assay [6] in a line: MRP1 drug-resistance reversers in H69AR cells – cell-based, doxorubicin co-treatment, pilot screen (AID 601;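 active means viability loss from added drug above about 55%, and viability with drug at most 40%, in both replicates, limit read from the data, passing the limit was not always enough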). The settings on record: CellTiter-Glo, 72 h, at 10 µM; for differential viability (reversal): stronger effect = higher value.
Where [7] appears, read: H69AR cells + 2 uM doxorubicin, measured here: viability with 2 uM doxorubicin, stronger effect = lower value.
The mark [8] stands for this setting: H69AR cells, compound alone cytotoxicity.

The source made the active and inactive calls.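 How the source made its calls, unless noted: active means viability at or under a set limit in both replicates, limit being median viability minus 3 SD (cut at about 48% in these data, passing the limit was not always enough); inconclusive means at or under the limit in just one replicate; inactive means at or above the limit in both replicates.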

Receptor tyrosine-protein kinase erbB-2 (Homo sapiens), sequence (P04626 whole entry, looked up): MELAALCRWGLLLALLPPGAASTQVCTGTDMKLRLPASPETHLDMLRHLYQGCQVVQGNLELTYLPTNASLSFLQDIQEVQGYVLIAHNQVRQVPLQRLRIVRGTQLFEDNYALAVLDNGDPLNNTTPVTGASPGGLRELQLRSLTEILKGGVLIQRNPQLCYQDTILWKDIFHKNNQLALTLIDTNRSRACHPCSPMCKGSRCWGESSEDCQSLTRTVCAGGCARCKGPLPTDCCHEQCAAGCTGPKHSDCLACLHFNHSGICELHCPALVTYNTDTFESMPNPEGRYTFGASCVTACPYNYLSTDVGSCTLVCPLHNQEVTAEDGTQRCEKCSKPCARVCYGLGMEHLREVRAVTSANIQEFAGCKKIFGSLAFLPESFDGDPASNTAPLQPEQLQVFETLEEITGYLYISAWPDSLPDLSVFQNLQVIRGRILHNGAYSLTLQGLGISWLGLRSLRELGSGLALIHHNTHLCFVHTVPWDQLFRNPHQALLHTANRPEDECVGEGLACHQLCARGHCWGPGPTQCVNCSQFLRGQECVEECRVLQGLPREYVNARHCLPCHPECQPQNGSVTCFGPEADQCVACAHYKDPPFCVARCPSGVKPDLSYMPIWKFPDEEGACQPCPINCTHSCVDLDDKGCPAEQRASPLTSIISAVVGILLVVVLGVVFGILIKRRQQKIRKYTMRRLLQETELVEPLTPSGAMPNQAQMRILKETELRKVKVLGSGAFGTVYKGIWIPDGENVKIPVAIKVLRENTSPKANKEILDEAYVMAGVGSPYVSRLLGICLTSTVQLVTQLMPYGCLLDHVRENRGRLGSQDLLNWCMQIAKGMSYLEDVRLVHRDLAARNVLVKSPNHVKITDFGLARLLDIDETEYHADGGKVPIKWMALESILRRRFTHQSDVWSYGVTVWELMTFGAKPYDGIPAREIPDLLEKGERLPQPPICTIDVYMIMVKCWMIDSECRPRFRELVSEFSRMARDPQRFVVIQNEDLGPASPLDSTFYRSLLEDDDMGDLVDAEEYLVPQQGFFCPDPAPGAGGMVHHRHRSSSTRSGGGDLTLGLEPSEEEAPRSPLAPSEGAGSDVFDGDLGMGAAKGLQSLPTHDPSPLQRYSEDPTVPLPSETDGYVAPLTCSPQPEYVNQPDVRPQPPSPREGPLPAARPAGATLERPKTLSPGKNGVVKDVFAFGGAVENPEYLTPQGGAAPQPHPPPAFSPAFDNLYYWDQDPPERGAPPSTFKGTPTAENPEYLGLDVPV

One may read the viability as a read-out of living cells in per cent, often relative to untreated cells. Regarding `CCOC(=O)CCC(=O)O[C@H]1[C@H](O[C@@H]2[C@@H](C)[C@H](O[C@H]3C[C@@](C)(OC)[C@@H](O)[C@H](C)O3)[C@@H](C)C(=O)O[C@H](CC)[C@@](C)(O)[C@H](O)[C@@H](C)C(=O)[C@H](C)C[C@@]2(C)O)O[C@H](C)C[C@@H]1N(C)C`, the viability in assay [1] was 97%; in assay [3] it was 97% (inactive); in assay [4], 79.6% (inactive); in assay [5], 89.8% (inactive); in assay [6] (setting [7]), 90.4%; in assay [6] (setting [8]), 89.8%. The Her2 level in assay [2] is 98% (inactive). Further, the differential viability (reversal) in assay [6] (H69AR cells + 2 uM doxorubicin) was -0.63% (inactive).
In the case of `CCCCOc1ccc(CC(=O)NO)cc1`, the viability in assay [1] is 122%; in assay [3], 122% (inactive); in assay [4], 97% (inactive); in assay [5] it was 54.2% (inactive); in assay [6] (setting [7]) it was 54.3%; in assay [6] (setting [8]), 54.2%. The Her2 level in assay [2] was 98.5% (inactive). Besides, the differential viability (reversal) in assay [6] (H69AR cells + 2 uM doxorubicin) is -0.05% (inactive).
For `CN(C)CCOC(c1ccccc1)c1ccccc1` (tested in a mixture with another compound), the viability in assay [1] is 93.5%; in assay [3], 93.5% (inactive); in assay [4] it was 98.9% (inactive); in assay [5] it was 103% (inactive); in assay [6] (setting [7]) it was 83.7%; in assay [6] (setting [8]), 103%. Moreover, in assay [2], the Her2 level was 106% (inactive). Also, the differential viability (reversal) in assay [6] (H69AR cells + 2 uM doxorubicin) was 19.3% (inactive).
Take `CCCCC(=O)O[C@]1(C(=O)CO)CC[C@H]2[C@@H]3CCC4=CC(=O)CC[C@]4(C)[C@H]3[C@@H](O)C[C@@]21C`: the viability in assay [1] is 111%; in assay [3], 111% (inactive); in assay [4], 101% (inactive); in assay [5], 96.3% (inactive); in assay [6] (setting [7]), 93.3%; in assay [6] (setting [8]) it was 96.3%. In assay [2], the Her2 level was 108% (inactive). In addition, in assay [6] (H69AR cells + 2 uM doxorubicin), the differential viability (reversal) was 3.07% (inactive).
Consider `Cc1onc(-c2ccccc2)c1C(=O)N[C@@H]1C(=O)N2[C@@H]1SC(C)(C)[C@@H]2C(=O)O`, for which the viability in assay [1] was 108%; in assay [3] it was 108% (inactive); in assay [4], 91.1% (inactive); in assay [5], 101% (inactive); in assay [6] (setting [7]) it was 101%; in assay [6] (setting [8]), 101%. The Her2 level in assay [2] is 100% (inactive). The differential viability (reversal) in assay [6] (H69AR cells + 2 uM doxorubicin) was 0% (inactive).
As to `C[C@]12CCC(=O)C=C1CC[C@@H]1[C@@H]2C(=O)C[C@@]2(C)[C@H]1CC[C@]2(O)C(=O)CO`, the viability is 82.5% in assay [1]; 82.5% (inactive) in assay [3]; 98% (inactive) in assay [4]; 101% (inactive) in assay [5]; 88.8% in assay [6] (setting [7]); 101% in assay [6] (setting [8]). For the same molecule, in assay [2], the Her2 level was 110% (inactive). For the same molecule, in assay [6] (H69AR cells + 2 uM doxorubicin), the differential viability (reversal) was 12.6% (inactive).
Take `NC(N)=NS(=O)(=O)c1ccc(N)cc1`: the viability is 100% in assay [1]; 100% (inactive) in assay [3]; 89.2% (inactive) in assay [4]; 98.8% (inactive) in assay [5]; 102% in assay [6] (setting [7]); 98.8% in assay [6] (setting [8]). In addition, the Her2 level in assay [2] is 105% (inactive). For the same molecule, the differential viability (reversal) in assay [6] (H69AR cells + 2 uM doxorubicin) is -2.93% (inactive).
Consider `CC(=O)Oc1cc(C(C)C)c(OCCN(C)C)cc1C`, for which the viability was 96.5% in assay [1]; 96.5% (inactive) in assay [3]; 105% (inactive) in assay [4]; 99% (inactive) in assay [5]; 97.8% in assay [6] (setting [7]); 99% in assay [6] (setting [8]). For the same molecule, in assay [2], the Her2 level was 118% (inactive). The differential viability (reversal) in assay [6] (H69AR cells + 2 uM doxorubicin) was 1.28% (inactive).
Regarding `CCCC(=O)Nc1ccc(OCC(O)CNC(C)C)c(C(C)=O)c1` (stereo not drawn), the viability is 100% in assay [1]; 100% (inactive) in assay [3]; 115% (inactive) in assay [4]; 101% (inactive) in assay [5]; 102% in assay [6] (setting [7]); 101% in assay [6] (setting [8]). Moreover, the Her2 level in assay [2] is 121% (inactive). In addition, the differential viability (reversal) in assay [6] (H69AR cells + 2 uM doxorubicin) is -0.95% (inactive).
With `CC1Cc2ccccc2N1NC(=O)c1ccc(Cl)c(S(N)(=O)=O)c1` (stereo not drawn), the viability in assay [1] was 93.5%; in assay [3], 93.5% (inactive); in assay [4], 102% (inactive); in assay [5], 91.4% (inactive); in assay [6] (setting [7]), 90%; in assay [6] (setting [8]) it was 91.4%. In assay [2], the Her2 level was 105% (inactive). Moreover, in assay [6] (H69AR cells + 2 uM doxorubicin), the differential viability (reversal) was 1.41% (inactive).
On to `Nc1ccc(S(=O)(=O)NC(=O)c2ccccc2)cc1`, for which the viability in assay [1] is 104%; in assay [3] it was 104% (inactive); in assay [4] it was 90% (inactive); in assay [5], 98.5% (inactive); in assay [6] (setting [7]), 92.4%; in assay [6] (setting [8]) it was 98.5%. In addition, the Her2 level in assay [2] was 100% (inactive). The differential viability (reversal) in assay [6] (H69AR cells + 2 uM doxorubicin) is 6.16% (inactive).
In the case of `OCCOCCN1CCN(C(c2ccccc2)c2ccc(Cl)cc2)CC1` (stereo not drawn), the viability in assay [1] is 79%; in assay [3], 79% (inactive); in assay [4], 90.1% (inactive); in assay [5] it was 98.3% (inactive); in assay [6] (setting [7]), 89%; in assay [6] (setting [8]), 98.3%. Besides, in assay [2], the Her2 level was 80% (inactive). In addition, in assay [6] (H69AR cells + 2 uM doxorubicin), the differential viability (reversal) is 9.31% (inactive).
Regarding `COC(=O)[C@@H](N)Cc1ccc(O)cc1`, the viability was 106% in assay [1]; 106% (inactive) in assay [3]; 82.9% (inactive) in assay [4]; 109% (inactive) in assay [5]; 93.8% in assay [6] (setting [7]); 109% in assay [6] (setting [8]). In addition, the Her2 level in assay [2] is 108% (inactive). In addition, in assay [6] (H69AR cells + 2 uM doxorubicin), the differential viability (reversal) is 15.7% (inactive).
For the molecule `c1ccc2[nH]c(-c3cscn3)nc2c1`, the viability in assay [1] was 106%; in assay [3], 106% (inactive); in assay [4] it was 91.1% (inactive); in assay [5] it was 97.9% (inactive); in assay [6] (setting [7]), 102%; in assay [6] (setting [8]), 97.9%. For the same molecule, the Her2 level in assay [2] is 104% (inactive). Moreover, the differential viability (reversal) in assay [6] (H69AR cells + 2 uM doxorubicin) was -4.19% (inactive).
As for `Cc1cn([C@H]2C[C@H](N=[N+]=[N-])[C@@H](CO)O2)c(=O)[nH]c1=O`, the viability was 91.5% in assay [1]; 91.5% (inactive) in assay [3]; 104% (inactive) in assay [4]; 96.5% (inactive) in assay [5]; 92.4% in assay [6] (setting [7]); 96.5% in assay [6] (setting [8]). In assay [2], the Her2 level was 90% (inactive). Besides, in assay [6] (H69AR cells + 2 uM doxorubicin), the differential viability (reversal) was 4.1% (inactive).
Take `CCN(CC)CCNC(=O)c1ccc(N)cc1`: the viability was 97.5% in assay [1]; 97.5% (inactive) in assay [3]; 99.2% (inactive) in assay [4]; 88.1% (inactive) in assay [5]; 98.8% in assay [6] (setting [7]); 88.1% in assay [6] (setting [8]). For the same molecule, the Her2 level in assay [2] is 136% (inactive). Also, the differential viability (reversal) in assay [6] (H69AR cells + 2 uM doxorubicin) was -10.7% (inactive).
With `CN1CCN(CC(=O)N2c3ccccc3C(=O)Nc3cccnc32)CC1`, the viability in assay [1] was 122%; in assay [3] it was 122% (inactive); in assay [4], 98.8% (inactive); in assay [5] it was 96.1% (inactive); in assay [6] (setting [7]) it was 90%; in assay [6] (setting [8]) it was 96.1%. Also, the Her2 level in assay [2] was 98.5% (inactive). Also, the differential viability (reversal) in assay [6] (H69AR cells + 2 uM doxorubicin) is 6.04% (inactive).
Regarding `C[C@]12CC[C@@H]3c4ccc(O)cc4CC[C@H]3[C@@H]1CC[C@@H]2OC(=O)CCC(=O)O`, the viability in assay [1] was 118%; in assay [3], 118% (inactive); in assay [4] it was 99.3% (inactive); in assay [5], 105% (inactive); in assay [6] (setting [7]), 104%; in assay [6] (setting [8]), 105%. Moreover, the Her2 level in assay [2] is 111% (inactive). In assay [6] (H69AR cells + 2 uM doxorubicin), the differential viability (reversal) is 0.94% (inactive).
Turning to `Nc1ccc2[nH]ncc2c1`, the viability in assay [1] is 80.5%; in assay [3], 80.5% (inactive); in assay [4] it was 84.1% (inactive); in assay [5] it was 100% (inactive); in assay [6] (setting [7]) it was 107%; in assay [6] (setting [8]), 100%. The Her2 level in assay [2] is 106% (inactive). The differential viability (reversal) in assay [6] (H69AR cells + 2 uM doxorubicin) was -6.96% (inactive).
Turning to `CN1Cc2c(N)cccc2C(c2ccccc2)C1` (stereo not drawn), the viability in assay [1] was 81%; in assay [3], 81% (inactive); in assay [4], 106% (inactive); in assay [5], 102% (inactive); in assay [6] (setting [7]), 96.5%; in assay [6] (setting [8]), 102%. For the same molecule, the Her2 level in assay [2] was 102% (inactive). The differential viability (reversal) in assay [6] (H69AR cells + 2 uM doxorubicin) is 5.5% (inactive).
For `CCOc1ccc2nc(S(N)(=O)=O)sc2c1`, the viability in assay [1] was 127%; in assay [3], 127% (inactive); in assay [4] it was 59% (inactive); in assay [5], 67.6% (inactive); in assay [6] (setting [7]) it was 60.4%; in assay [6] (setting [8]) it was 67.6%. Also, the Her2 level in assay [2] is 92% (inactive). In addition, the differential viability (reversal) in assay [6] (H69AR cells + 2 uM doxorubicin) is 7.23% (inactive).
